Key:
[1] = Selectivity index, ratio of CC50 for mock-infected human Huh7.5 cells to EC50 for recombinant HCV genotype 2a JFH1; design: species or system Huh-7
In short: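 Huh7.5 cells infected with JFH1-Luc virus (MOI 0.004, 5 h, 37 °C) in the presence of 3-fold serial dilutions. EC50 came from Renilla luciferase on day 3. CC50 came from MTT viability of mock-infected Huh7.5 cells treated in parallel. SI = CC50/EC50.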

[2] = Cytotoxicity against mock-infected human Huh7.5 cells assessed as reduction in cell viability incubated for 5 hrs by MTT assay; assay type: cell-based, Huh-7; settings: mock-infected Huh7.5 cells
In short: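 Mock-infected Huh7.5 cells run alongside the JFH1-Luc antiviral assay with 3-fold serial dilutions. Viability read by MTT assay to give CC50.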

[3] = system: Hepatitis C virus; assay: Antiviral activity against recombinant HCV genotype 2a JFH1 infected in human […] for 5 hrs measured on day 3 post infection by luciferase reporter gene assay; assay type: functional, organism-based, Hepacivirus hominis; settings: JFH-1, Huh-7
In short: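 Huh7.5 cells infected with JFH1-Luc virus (MOI 0.004) for 5 h at 37 °C with 3-fold serial dilutions of compound. Renilla luciferase read from lysates on day 3 postinfection to derive EC50.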

Row | Compound | Ratio CC50/EC50 [1] | CC50 at 5 h [2] | EC50 [3]
1 | COc1ccc(CCC(=O)N(c2ccc(OC)c(OC)c2)C(C(=O)NC2CCCCC2)c2ccc(Cl)cc2)cc1 (configuration not stated) | 1.8 | 57.4 µM | 31.1 µM
2 | NC(=O)c1ncn([C@@H]2O[C@H](CO)[C@@H](O)[C@H]2O)n1 [RIBAVIRIN] | >6.1 | > 100 µM | 16.3 µM
3 | COc1ccc(CCC(=O)N(c2ccc(C(C)C)cc2)C(C(=O)NC2CCCCC2)c2ccc(Cl)cc2)cc1 (configuration not stated) |  | > 100 µM | > 100 µM
4 | COc1ccc(C(C(=O)NC2CCCCC2)N(C(=O)Cc2c[nH]c3ccccc23)c2ccccc2)cc1OC (configuration not stated) |  | 22.5 µM | > 22.3 µM
5 | COc1ccccc1N(C(=O)Cc1c[nH]c2ccccc12)C(C(=O)NC1CCCCC1)c1cc(OC)c(OC)c(OC)c1 (configuration not stated) |  | 23.2 µM | > 23.2 µM
6 | CC(C)c1ccc(N(C(=O)c2ccccc2)C(C(=O)NC2CCCCC2)c2ccc(Cl)cc2)cc1 (configuration not stated) | 9.6 | 64.5 µM | 6.7 µM
7 | O=C(NC1CCCCC1)C(c1ccc(Cl)cc1)N(C(=O)Cc1c[nH]c2ccccc12)c1ccccc1 (configuration not stated) | 3.1 | 10.2 µM | 3.3 µM
8 | COc1cc(C(C(=O)NC2CCCCC2)N(C(=O)Cc2c[nH]c3ccccc23)c2ccccc2)cc(OC)c1OC (configuration not stated) | 2.2 | 36.8 µM | 16.3 µM
9 | O=C(NC1CCCCC1)C(c1ccccc1)N(C(=O)Cc1c[nH]c2ccccc12)c1ccccc1 (configuration not stated) |  | 30.5 µM | > 30.5 µM
10 | COc1ccc(N(C(=O)c2cccc(C)c2C)C(C(=O)NC2CCCCC2)c2ccc(O)cc2)cc1OC (configuration not stated) | 6.1 | 69.8 µM | 11.4 µM
11 | COc1ccc(N(C(=O)Cc2c[nH]c3ccccc23)C(C(=O)NC2CCCCC2)c2ccc(OC)c(OC)c2OC)cc1OC (configuration not stated) |  | 27.1 µM | > 27.1 µM
12 | COc1ccc(N(C(=O)Cc2c[nH]c3ccccc23)C(C(=O)NC2CCCCC2)c2ccc(F)cc2)cc1 (configuration not stated) | 2.4 | 63.6 µM | 26.5 µM
13 | CC(=O)N(c1ccc(C(C)C)cc1)C(C(=O)NC1CCCCC1)c1ccc(Cl)cc1 (configuration not stated) | 8.2 | 89.2 µM | 10.8 µM
14 | COc1ccc(CCC(=O)N(c2ccc(Br)cc2)C(C(=O)NC2CCCCC2)c2ccc([N+](=O)[O-])cc2)cc1 (configuration not stated) | 1.6 | 9.8 µM | 6.1 µM
15 | COc1ccc([N+](=O)[O-])c(C(=O)N(CCc2ccc(OC)c(OC)c2)C(C(=O)NC2CCCCC2)c2ccc([N+](=O)[O-])cc2)c1 (configuration not stated) | >2.8 | > 100 µM | 34.8 µM
16 | COc1ccc(N(C(=O)Cc2c[nH]c3ccccc23)C(C(=O)NC2CCCCC2)c2ccc([N+](=O)[O-])cc2)cc1 (configuration not stated) | 3.4 | 8.5 µM | 2.5 µM
17 | COc1ccc(CCN(C(=O)c2ccccc2)C(C(=O)NC2CCCCC2)c2ccc([N+](=O)[O-])cc2)cc1OC (configuration not stated) | >11.2 | > 100 µM | 8.9 µM
18 | COc1cccc(CCC(=O)N(c2ccc(OC)c(OC)c2)C(C(=O)NC2CCCCC2)c2ccc(O)cc2)c1 (configuration not stated) | 3.3 | 51.5 µM | 15.5 µM
19 | COc1ccc(N(C(=O)c2cc(C)ccc2C)C(C(=O)NC2CCCCC2)c2ccc([N+](=O)[O-])cc2)cc1OC (configuration not stated) | 8.6 | 68.3 µM | 7.9 µM
20 | CCCCCNC(=O)C(c1ccc2c(c1)OCO2)N(C(=O)CCCC)c1ccc(OC)c(OC)c1 (configuration not stated) |  | 32.2 µM | > 32.2 µM
21 | COc1cccc(CCN(C(=O)c2ccc(Cl)nc2)C(C(=O)NC2CCCCC2)c2ccc([N+](=O)[O-])cc2)c1 (configuration not stated) | >13.8 | > 100 µM | 7.2 µM

Reference: ChEMBL document CHEMBL3751796, “Structure-Based Discovery of Novel Cyclophilin A Inhibitors for the Treatment of Hepatitis C Virus Infections” (J Med Chem, 2015)
